Laboratory results taken from ChEMBL document CHEMBL2177088, “Melittin suppresses VEGF-A-induced tumor growth by blocking VEGFR-2 and the COX-2-mediated MAPK signaling pathway” (J Nat Prod, 2012).
Calls of active or inactive are those of the source. The calls are words filed in the database; no cut-off is given here.

Assays:
HUVEC [1] = assay: Down regulation of COX2 expression in HUVEC at 5 to 20 uM after 24 hrs by Western blot analysis; assay type: functional, cell-based; details: Homo sapiens
Mus musculus [2] = assay: Toxicity in VEGFA-stimulated mouse highly metastatic LLC cells xenografted C57BL/6 mouse assessed as lethargy at 0.5 to 5 mg/kg, sc qd for 7 days; assay type: organism-based; set-up: dose 0.5-5 mg/kg, route subcutaneous; details: in vivo, 168 h
HUVEC [3] = assay: Down regulation of VEGF-A expression in VEGFA-stimulated HUVEC at 5 to 20 uM after 24 hrs by Western blot analysis; assay type: functional, cell-based; details: Homo sapiens
[4] = system: Lewis lung carcinoma cell line; assay: Antitumor activity against VEGFA-stimulated mouse highly metastatic LLC cells xenografted in C57BL/6 mouse assessed as tumor growth inhibition at 5 mg/kg, […] relative to control; assay type: functional; details: sc, 432 h, route subcutaneous, read-out: TGI
Mus musculus [5] = assay: Toxicity in VEGFA-stimulated mouse highly metastatic LLC cells xenografted C57BL/6 mouse assessed as reduction of body weight at 0.5 to 5 mg/kg, sc qd for 18 days; assay type: organism-based; set-up: dose 0.5-5 mg/kg, route subcutaneous; details: in vivo, 432 h
In short: (§1)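 C57BL/6 mice bearing sc right-flank VEGF-A-hm LLC tumours (1 × 10^6 cells) were dosed sc at 0.5 or 5 mg/kg from day 12 after inoculation, over the 18-day growth study. Animals were monitored for body weight loss, lethargy, hair loss and mortality.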

Mus musculus [6] = assay: Toxicity in VEGFA-stimulated mouse highly metastatic LLC cells xenografted C57BL/6 mouse assessed as mortality at 0.5 to 5 mg/kg, sc qd for 7 days; assay type: organism-based; set-up: dose 0.5-5 mg/kg, route subcutaneous; details: in vivo, 168 h
HUVEC [7] = assay: Down regulation of VEGFR2 expression in HUVEC at 5 to 20 uM after 24 hrs by Western blot analysis; assay type: functional, cell-based; details: Homo sapiens
[8] = Cytotoxicity against HUVEC assessed as cell viability at 10 uM after 48 hrs by MTT assay relative to control; assay type: cell-based; details: human, HUVEC cells; read-out: Activity
In short: (§2)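 Native (non-transfected) HUVECs were seeded at 1 × 10^4 cells/well on 0.1% gelatin in complete M199 for 24 h. They were then exposed to 1, 5, 10, 20 or 40 μM in serum-free M199 for 48 h at 37 °C. MTT was added for 3 h and formazan dissolved in 2-propanol. After centrifugation, supernatant absorbance was read at 570 nm and expressed as % of control. Three independent experiments in triplicate.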

HUVEC [9] = assay: Down regulation of VEGFA-stimulated COX2 expression in HUVEC at 5 to 20 uM after 24 hrs by Western blot analysis in presence of p38 inhibitor SB203580; assay type: functional, cell-based; details: Homo sapiens
HUVEC [10] = assay: Down regulation of VEGFA-stimulated VEGF-A expression in HUVEC at 5 to 20 uM after 24 hrs by Western blot analysis in presence of p38 inhibitor SB203580; assay type: functional, cell-based; details: Homo sapiens
[11] = molecular target: T1, MAP kinase p38 (Homo sapiens) (UniProt O15264+Q15759+Q16539+P53778); assay: Increase of VEGFA-stimulated p38 phosphorylation in HUVEC by Western blot analysis; assay type: protein assay
In short: (§3)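 VEGF-A-HUVECs exposed to 1, 5 or 10 μM were lysed with protease and phosphatase inhibitors (1 mM NaF, 1 mM Na3VO4). Lysates (10 μg/lane) were run on 10% SDS-PAGE and immunoblotted (1:1000) for phospho- and total ERK1/2, JNK and p38, detected by HRP-ECL.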

[12] = system: Lewis lung carcinoma cell line; assay: Antitumor activity against VEGFA-stimulated mouse highly metastatic LLC cells xenografted in C57BL/6 mouse assessed as reduction of tumor weight at 5 mg/kg, […] relative to control; assay type: functional; set-up: scale not given: the % may be the effect or the level left; details: route subcutaneous
Mus musculus [13] = assay: Toxicity in VEGFA-stimulated mouse highly metastatic LLC cells xenografted C57BL/6 mouse assessed as hair loss at 0.5 to 5 mg/kg, sc qd for 7 days; assay type: organism-based; set-up: dose 0.5-5 mg/kg, route subcutaneous; details: in vivo, 168 h
HUVEC [14] = assay: Down regulation of VEGFR2 expression in VEGFA-stimulated HUVEC at 5 to 20 uM after 24 hrs by Western blot analysis; assay type: functional, cell-based; details: Homo sapiens
Mus musculus [15] = assay: Toxicity in VEGFA-stimulated mouse highly metastatic LLC cells xenografted C57BL/6 mouse assessed as mortality at 0.5 to 5 mg/kg, sc qd for 18 days; assay type: organism-based; set-up: dose 0.5-5 mg/kg, route subcutaneous; details: in vivo, 432 h; in short: as §1
[16] = system: Lewis lung carcinoma cell line; assay: Antitumor activity against VEGFA-stimulated mouse highly metastatic LLC cells xenografted in C57BL/6 mouse assessed as reduction of tumor weight at 0.5 mg/kg, […] relative to control; assay type: functional; set-up: scale not given: the % may be the effect or the level left; details: route subcutaneous
[17] = Cytotoxicity against HUVEC assessed as cell viability at 40 uM after 48 hrs by MTT assay relative to control; assay type: cell-based; details: human, HUVEC cells; read-out: Activity; in short: as §2
[18] = system: Lewis lung carcinoma cell line; assay: Antiangiogenic activity against VEGFA-stimulated mouse highly metastatic LLC cells xenografted in C57BL/6 mouse assessed as reduction of vessel formation at 5 mg/kg, sc qd for 7 days relative to control; assay type: functional; set-up: scale not given: the % may be the effect or the level left; details: route subcutaneous
In short: (§4)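 VEGF-A-hm LLC cells (5 × 10^5 in 50 μL) were inoculated intradermally into the back skin of mice. Compound was given sc at 0.5 or 5 mg/kg/day for 7 days, starting day 3 after inoculation. Mice were killed on day 10 and the inoculated skin separated from underlying tissue. Only vessels directly supplying the tumour were counted under a dissecting microscope; reduction is versus untreated control.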

[19] = Cytotoxicity against HUVEC assessed as cell viability at 5 uM after 48 hrs by MTT assay relative to control; assay type: cell-based; details: human, HUVEC cells; read-out: Activity; in short: as §2
HUVEC [20] = assay: Down regulation of COX2 expression in VEGFA-stimulated HUVEC at 5 to 20 uM after 24 hrs by Western blot analysis; assay type: functional, cell-based; details: Homo sapiens
HUVEC [21] = assay: Antiangiogenic activity against VEGFA-stimulated cell proliferation in HUVEC after 48 hrs by BrdU incorporation assay; assay type: functional, cell-based; details: Homo sapiens
[22] = Cytotoxicity against HUVEC assessed as cell viability at 1 uM after 48 hrs by MTT assay relative to control; assay type: cell-based; details: human, HUVEC cells; read-out: Activity; in short: as §2
HUVEC [23] = assay: Inhibition of VEGFA-stimulated PGE2 production in HUVEC at 5 to 20 uM after 24 hrs by ELISA; assay type: functional, cell-based; details: Homo sapiens
[24] = system: Lewis lung carcinoma cell line; assay: Antiangiogenic activity against VEGFA-stimulated mouse highly metastatic LLC cells xenografted in C57BL/6 mouse assessed as reduction of vessel formation at 0.5 mg/kg, sc qd for 7 days relative to control; assay type: functional; set-up: scale not given: the % may be the effect or the level left; details: route subcutaneous; in short: as §4
[25] = Cytotoxicity against HUVEC assessed as cell viability at 20 uM after 48 hrs by MTT assay relative to control; assay type: cell-based; details: human, HUVEC cells; read-out: Activity; in short: as §2
Mus musculus [26] = assay: Toxicity in VEGFA-stimulated mouse highly metastatic LLC cells xenografted C57BL/6 mouse assessed as hair loss at 0.5 to 5 mg/kg, sc qd for 18 days; assay type: organism-based; set-up: dose 0.5-5 mg/kg, route subcutaneous; details: in vivo, 432 h; in short: as §1
[27] = system: Lewis lung carcinoma cell line; assay: Antitumor activity against VEGFA-stimulated mouse highly metastatic LLC cells xenografted in C57BL/6 mouse assessed as tumor growth inhibition at 0.5 mg/kg, […] relative to control; assay type: functional; details: sc, 432 h, route subcutaneous, read-out: TGI
HUVEC [28] = assay: Inhibition of VEGFA-stimulated VEGF production in HUVEC at 5 to 20 uM after 24 hrs by enzyme immunoassay; assay type: functional, cell-based; details: Homo sapiens
[29] = molecular target: T1, MAP kinase p38 (Homo sapiens); assay: Increase of VEGFA-stimulated p38 phosphorylation in HUVEC by Western blot analysis in presence of p38 inhibitor SB203580; assay type: protein assay
In short: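 VEGF-A-HUVECs were pretreated 30 min with SB203580 before the compound was added. Lysates with phosphatase inhibitors (10 μg/lane) were separated by 10% SDS-PAGE and immunoblotted (1:1000) for phospho-p38 and total p38, detected by HRP-ECL.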

HUVEC [30] = assay: Antiangiogenic activity against VEGFA-stimulated capillary differentiation in HUVEC after 18 hrs by matrigel assay; assay type: functional, cell-based; details: Homo sapiens
In short: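 VEGF-A-HUVECs (HUVECs stably transfected with pcDNA3.1 carrying mouse VEGF-A164, G418-selected) were plated at 1 × 10^5 cells on polymerised growth factor-reduced Matrigel (5 mg/mL) with 5, 10 or 20 μM. They were incubated 18 h at 37 °C, 5% CO2, then washed, fixed and photographed (100×). Tube area per random field was quantified by image analysis. Three experiments in triplicate; IC50 read from the dose curve.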

Mus musculus [31] = assay: Toxicity in VEGFA-stimulated mouse highly metastatic LLC cells xenografted C57BL/6 mouse assessed as lethargy at 0.5 to 5 mg/kg, sc qd for 18 days; assay type: organism-based; set-up: dose 0.5-5 mg/kg, route subcutaneous; details: in vivo, 432 h; in short: as §1
HUVEC [32] = assay: Down regulation of VEGF-A expression in HUVEC at 5 to 20 uM after 24 hrs by Western blot analysis; assay type: functional, cell-based; details: Homo sapiens
[33] = molecular target: c-Jun N-terminal kinase, JNK (Homo sapiens) (UniProt P45983+P53779+P45984); assay: Inhibition of VEGFA-stimulated JNK phosphorylation in HUVEC by Western blot analysis; assay type: cell-based; in short: as §3
[34] = molecular target: Mitogen-activated protein kinase; ERK1/ERK2 (Homo sapiens) (UniProt P27361+P28482); assay: Inhibition of VEGFA-stimulated ERK1/2 phosphorylation in HUVEC by Western blot analysis; assay type: protein assay; in short: as §3
Chain of Mitogen-activated protein kinase; ERK1/ERK2 (Homo sapiens) (P27361 whole entry, looked up): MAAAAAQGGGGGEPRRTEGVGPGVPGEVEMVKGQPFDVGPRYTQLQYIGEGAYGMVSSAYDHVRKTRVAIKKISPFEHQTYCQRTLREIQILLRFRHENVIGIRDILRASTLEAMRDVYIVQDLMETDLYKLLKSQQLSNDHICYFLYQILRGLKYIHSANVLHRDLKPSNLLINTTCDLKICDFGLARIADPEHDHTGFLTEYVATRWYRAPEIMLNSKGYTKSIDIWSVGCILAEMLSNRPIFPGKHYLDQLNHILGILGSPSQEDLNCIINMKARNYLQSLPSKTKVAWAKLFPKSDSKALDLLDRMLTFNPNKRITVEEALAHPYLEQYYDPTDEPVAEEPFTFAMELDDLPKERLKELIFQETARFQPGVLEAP
Chain of Mitogen-activated protein kinase; ERK1/ERK2 (Homo sapiens) (P28482 whole entry, looked up): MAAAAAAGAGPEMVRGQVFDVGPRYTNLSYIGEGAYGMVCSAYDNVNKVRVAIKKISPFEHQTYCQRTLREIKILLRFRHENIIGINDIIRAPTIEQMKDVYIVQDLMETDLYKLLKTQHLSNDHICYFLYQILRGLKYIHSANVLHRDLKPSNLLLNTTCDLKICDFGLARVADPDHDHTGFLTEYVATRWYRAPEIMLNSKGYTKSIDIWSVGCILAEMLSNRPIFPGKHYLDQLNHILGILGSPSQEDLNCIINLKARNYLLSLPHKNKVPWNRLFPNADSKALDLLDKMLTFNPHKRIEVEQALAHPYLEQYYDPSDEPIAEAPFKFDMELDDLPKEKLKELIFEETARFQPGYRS

In the case of `CC[C@H](C)[C@H](NC(=O)CN)C(=O)NCC(=O)N[C@@H](C)C(=O)N[C@H](C(=O)N[C@@H](CC(C)C)C(=O)N[C@@H](CCCCN)C(=O)N[C@H](C(=O)N[C@@H](CC(C)C)C(=O)N[C@H](C(=O)N[C@H](C(=O)NCC(=O)N[C@@H](CC(C)C)C(=O)N1CCC[C@H]1C(=O)N[C@@H](C)C(=O)N[C@@H](CC(C)C)C(=O)N[C@H](C(=O)N[C@@H](CO)C(=O)N[C@@H](Cc1c[nH]c2ccccc12)C(=O)N[C@H](C(=O)N[C@@H](CCCCN)C(=O)N[C@@H](CCCNC(=N)N)C(=O)N[C@@H](CCCCN)C(=O)N[C@@H](CCCNC(=N)N)C(=O)N[C@@H](CCC(N)=O)C(=O)N[C@@H](CCC(N)=O)C(N)=O)[C@@H](C)CC)[C@@H](C)CC)[C@@H](C)O)[C@@H](C)O)C(C)C)C(C)C` [MELITTIN], the Activity (HUVEC [1]) is reported as “inactive”, the Activity (Mus musculus [2]) is reported as “Non-toxic” and the Activity (HUVEC [3]) is reported as “Active”. For the same compound, the inhibition in vivo at 5 mg/kg [4] was 57%, the Activity (Mus musculus [5]) was “Non-toxic” and the Activity (Mus musculus [6]) was “Non-toxic”. The Activity (HUVEC [7]) was “inactive”, the viability at 48 h, 10 µM [8] was 99.4% and the Activity (HUVEC [9]) was “inactive”. The Activity (HUVEC [10]) was “inactive”, the Activity [11] was “Dose-dependent effect” and the Activity [12] was 91%. For the same compound, the Activity (Mus musculus [13]) was “Non-toxic”, the Activity (HUVEC [14]) was “Active” and the Activity (Mus musculus [15]) was “Non-toxic”. It also gave an Activity [16] of 60%, a viability at 48 h, 40 µM [17] of 96.5% and an Activity [18] of 59%. For the same compound, the viability at 48 h, 5 µM [19] was 98.9%, the Activity (HUVEC [20]) was “Active” and the IC50 (HUVEC [21]) was 18 µM. For the same compound, the inhibition (HUVEC [21]) was “Dose-dependent effect”, the viability at 48 h, 1 µM [22] was 104% and the inhibition (HUVEC [23]) was “Active”. The Activity [24] was 52%, the viability at 48 h, 20 µM [25] was 98.5% and the Activity (Mus musculus [26]) was “Non-toxic”. The inhibition in vivo at 0.5 mg/kg [27] was 25%, the inhibition (HUVEC [28]) was “Active” and the Activity [29] was “inactive”. For the same compound, the IC50 (HUVEC [30]) was 13 µM, the inhibition (HUVEC [30]) was “Dose-dependent effect” and the Activity (Mus musculus [31]) was “Non-toxic”. The Activity (HUVEC [32]) was “inactive”, the inhibition [33] was “Active” and the inhibition [34] was “Dose-dependent effect”.

In the case of `CS(=O)(=O)Nc1ccc([N+](=O)[O-])cc1OC1CCCCC1` [NS-398], the inhibition in vivo at 5 mg/kg [4] is reported as 42%, the Activity [18] is reported as 22% and the inhibition (HUVEC [21]) is reported as “Active”. For the same compound, the inhibition (HUVEC [30]) was “Active”.
